Reference: ChEMBL document CHEMBL4339192, “De Novo Designed Amphipathic α-Helical Antimicrobial Peptides Incorporating Dab and Dap Residues on the Polar Face To Treat the Gram-Negative Pathogen, Acinetobacter baumannii” (J Med Chem, 2019)
Converted amounts (≈) assume the structure as drawn. Where a SMILES comes first, the peptide text is derived from it. [ ]: non-standard residue; d: D form. dOrn = NCCC[C@@H](N)C(=O)O

What was measured:
Assay type in all cases: functional
Acinetobacter baumannii [1] = assay: Antibacterial activity against Acinetobacter baumannii isolate 964304 measured after 24 hrs by microtiter dilution method; conditions: isolate 964304, 24 h
Summary of the method: (§1)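 Broth microdilution in Mueller-Hinton (MH) medium. […] Plates were incubated 24 h at 37 °C. MIC was the lowest peptide concentration that inhibited growth, based on three sets of replicates.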

Acinetobacter baumannii [2] = assay: Antibacterial activity against Acinetobacter baumannii isolate 963618 measured after 24 hrs by microtiter dilution method; conditions: isolate 963618, 24 h; summary of the method: as §1
Acinetobacter baumannii [3] = assay: Antibacterial activity against Acinetobacter baumannii isolate 1010245 measured after 24 hrs by microtiter dilution method; conditions: isolate 1010245, 24 h; summary of the method: as §1
Acinetobacter baumannii [4] = assay: Antibacterial activity against Acinetobacter baumannii isolate 981650 measured after 24 hrs by microtiter dilution method; conditions: isolate 981650, 24 h; summary of the method: as §1
Acinetobacter baumannii [5] = assay: Antibacterial activity against polymyxin B/colistin-resistant Acinetobacter baumannii M89963 measured after 24 hrs by microtiter dilution method; conditions: M89963, 24 h; summary of the method: as §1
Acinetobacter baumannii [6] = assay: Antibacterial activity against Acinetobacter baumannii isolate 1002956 measured after 24 hrs by microtiter dilution method; conditions: isolate 1002956, 24 h; summary of the method: as §1
Acinetobacter baumannii [7] = assay: Antibacterial activity against Acinetobacter baumannii isolate 1035794 measured after 24 hrs by microtiter dilution method; conditions: isolate 1035794, 24 h; summary of the method: as §1
Acinetobacter baumannii [8] = assay: Antibacterial activity against Acinetobacter baumannii isolate 9383370 measured after 24 hrs by microtiter dilution method; conditions: isolate 9383370, 24 h; summary of the method: as §1
Acinetobacter baumannii [9] = assay: Antibacterial activity against Acinetobacter baumannii isolate 1017395 measured after 24 hrs by microtiter dilution method; conditions: isolate 1017395, 24 h; summary of the method: as §1
Acinetobacter baumannii [10] = assay: Antibacterial activity against Acinetobacter baumannii isolate 968886 measured after 24 hrs by microtiter dilution method; conditions: isolate 968886, 24 h; summary of the method: as §1
Acinetobacter baumannii [11] = assay: Antibacterial activity against Acinetobacter baumannii 649 measured after 24 hrs by microtiter dilution method; conditions: Acinetobacter baumannii, 649, 24 h; summary of the method: as §1
Acinetobacter baumannii [12] = assay: Antibacterial activity against Acinetobacter baumannii isolate 961997 measured after 24 hrs by microtiter dilution method; conditions: isolate 961997, 24 h; summary of the method: as §1
Acinetobacter baumannii [13] = assay: Antibacterial activity against polymyxin B/colistin-resistant Acinetobacter baumannii M89952 measured after 24 hrs by microtiter dilution method; conditions: M89952, 24 h; summary of the method: as §1
Acinetobacter baumannii [14] = assay: Antibacterial activity against polymyxin B/colistin-resistant Acinetobacter baumannii M89951 measured after 24 hrs by microtiter dilution method; conditions: M89951, 24 h; summary of the method: as §1
Acinetobacter baumannii [15] = assay: Antibacterial activity against polymyxin B/colistin-resistant Acinetobacter baumannii M89949 measured after 24 hrs by microtiter dilution method; conditions: M89949, 24 h; summary of the method: as §1
Acinetobacter baumannii [16] = assay: Antibacterial activity against Acinetobacter baumannii isolate 1010282 measured after 24 hrs by microtiter dilution method; conditions: isolate 1010282, 24 h; summary of the method: as §1
Acinetobacter baumannii [17] = assay: Antibacterial activity against Acinetobacter baumannii isolate 1018887 measured after 24 hrs by microtiter dilution method; conditions: isolate 1018887, 24 h; summary of the method: as §1
Acinetobacter baumannii [18] = assay: Antibacterial activity against Acinetobacter baumannii isolate 1035166 measured after 24 hrs by microtiter dilution method; conditions: isolate 1035166, 24 h; summary of the method: as §1
Acinetobacter baumannii [19] = assay: Antibacterial activity against Acinetobacter baumannii isolate 1001611 measured after 24 hrs by microtiter dilution method; conditions: isolate 1001611, 24 h; summary of the method: as §1
Acinetobacter baumannii [20] = assay: Antibacterial activity against Acinetobacter baumannii isolate 1007660 measured after 24 hrs by microtiter dilution method; conditions: isolate 1007660, 24 h; summary of the method: as §1
Acinetobacter baumannii [21] = assay: Antibacterial activity against Acinetobacter baumannii isolate 1021371 measured after 24 hrs by microtiter dilution method; conditions: isolate 1021371, 24 h; summary of the method: as §1
Acinetobacter baumannii [22] = assay: Antibacterial activity against Acinetobacter baumannii isolate 977751 measured after 24 hrs by microtiter dilution method; conditions: isolate 977751, 24 h; summary of the method: as §1
Acinetobacter baumannii [23] = assay: Antibacterial activity against polymyxin B/colistin-resistant Acinetobacter baumannii M89941 measured after 24 hrs by microtiter dilution method; conditions: M89941, 24 h; summary of the method: as §1
Acinetobacter baumannii [24] = assay: Antibacterial activity against polymyxin B/colistin-resistant Acinetobacter baumannii M89953 measured after 24 hrs by microtiter dilution method; conditions: M89953, 24 h; summary of the method: as §1
Acinetobacter baumannii [25] = assay: Antibacterial activity against Acinetobacter baumannii isolate 965463 measured after 24 hrs by microtiter dilution method; conditions: isolate 965463, 24 h; summary of the method: as §1
Acinetobacter baumannii [26] = assay: Antibacterial activity against Acinetobacter baumannii isolate 952654 measured after 24 hrs by microtiter dilution method; conditions: isolate 952654, 24 h; summary of the method: as §1
Acinetobacter baumannii [27] = assay: Antibacterial activity against Acinetobacter baumannii isolate 963659 measured after 24 hrs by microtiter dilution method; conditions: isolate 963659, 24 h; summary of the method: as §1

CC(=O)N[C@H](CCCCN)C(=O)N[C@H](CC(C)C)C(=O)N[C@H](CCCN)C(=O)N[C@H](CO)C(=O)N[C@H](CC(C)C)C(=O)N[C@H](CC(C)C)C(=O)N[C@H](CCCN)C(=O)N[C@@H](C(=O)N[C@H](CC(C)C)C(=O)N[C@H](CO)C(=O)N[C@H](CCCN)C(=O)N[C@H](C)C(=O)N[C@H](C)C(=O)N[C@H](C)C(=O)N[C@H](C)C(=O)N[C@H](C)C(=O)N[C@H](CC(C)C)C(=O)N[C@H](CCCN)C(=O)N[C@@H](C(=O)N[C@H](CC(C)C)C(=O)N[C@H](CC(C)C)C(=O)N[C@H](CCCN)C(=O)N[C@H](C)C(=O)N[C@H](CC(C)C)C(=O)N[C@H](CO)C(=O)N[C@H](CCCN)C(N)=O)[C@H](C)O)[C@H](C)O (Ac-[dK][dL][dOrn][dS][dL][dL][dOrn][dT][dL][dS][dOrn][dA][dA][dA][dA][dA][dL][dOrn][dT][dL][dL][dOrn][dA][dL][dS][dOrn]-NH2)
MIC (Acinetobacter baumannii [1]): 1.5 µM (≈ 4 µg/mL)
MIC (Acinetobacter baumannii [2]): 1.5 µM (≈ 4 µg/mL)
MIC (Acinetobacter baumannii [3]): 1.5 µM (≈ 4 µg/mL)
MIC (Acinetobacter baumannii [4]): 1.5 µM (≈ 4 µg/mL)
MIC (Acinetobacter baumannii [5]): 2.9 µM (≈ 7.74 µg/mL)
MIC (Acinetobacter baumannii [6]): 1.5 µM (≈ 4 µg/mL)
MIC (Acinetobacter baumannii [7]): 3 µM (≈ 8 µg/mL)
MIC (Acinetobacter baumannii [8]): 3 µM (≈ 8 µg/mL)
MIC (Acinetobacter baumannii [9]): 3 µM (≈ 8 µg/mL)
MIC (Acinetobacter baumannii [10]): 3 µM (≈ 8 µg/mL)
MIC (Acinetobacter baumannii [11]): 1.5 µM (≈ 4 µg/mL)
MIC (Acinetobacter baumannii [12]): 1.5 µM (≈ 4 µg/mL)
MIC (Acinetobacter baumannii [13]): 1.5 µM (≈ 4 µg/mL)
MIC (Acinetobacter baumannii [14]): 1.5 µM (≈ 4 µg/mL)
MIC (Acinetobacter baumannii [15]): 2.9 µM (≈ 7.74 µg/mL)
MIC (Acinetobacter baumannii [16]): 1.5 µM (≈ 4 µg/mL)
MIC (Acinetobacter baumannii [17]): 3 µM (≈ 8 µg/mL)
MIC (Acinetobacter baumannii [18]): 1.5 µM (≈ 4 µg/mL)
MIC (Acinetobacter baumannii [19]): 1.5 µM (≈ 4 µg/mL)
MIC (Acinetobacter baumannii [20]): 1.5 µM (≈ 4 µg/mL)
MIC (Acinetobacter baumannii [21]): 1.5 µM (≈ 4 µg/mL)
MIC (Acinetobacter baumannii [22]): 6 µM (≈ 16 µg/mL)
MIC (Acinetobacter baumannii [23]): 2.9 µM (≈ 7.74 µg/mL)
MIC (Acinetobacter baumannii [24]): 1.5 µM (≈ 4 µg/mL)
MIC (Acinetobacter baumannii [25]): 3 µM (≈ 8 µg/mL)
MIC (Acinetobacter baumannii [26]): 1.5 µM (≈ 4 µg/mL)
MIC (Acinetobacter baumannii [27]): 0.7 µM (≈ 1.87 µg/mL)
